In test [1] the test system is Calvarial osteoblast. The experiment in a line: Upregulation of Osx mRNA levels in rat calvarial osteoblasts at 10 nM after 48 hrs by qRT-PCR analysis relative to control. The class given is functional. In outline:
(§1)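 Rat pup calvarial osteoblasts were treated for 48 h with compound. Total RNA was extracted with TRIzol and checked by A260 and A260/A280. qRT-PCR used 45 cycles (94 °C, 62 °C, 72 °C steps) and was normalised to GAPDH. Fold change is over untreated cells; n=5, mean ± SEM.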
In general terms: In qPCR the cycle at which signal appears reflects the starting amount.

For test [2], the system named is Calvarial osteoblast. The experiment in a line: Upregulation of ALP mRNA levels in rat calvarial osteoblasts at 1 uM after 48 hrs by qRT-PCR analysis relative to control. The class given is functional. Put shortly: as §1
Test [3] deals with Calvarial osteoblast. Description: Upregulation of Runx2 mRNA levels in rat calvarial osteoblasts at 10 nM after 48 hrs by qRT-PCR analysis relative to control. The class given is functional. In outline:
as §1

Test [4] relates to Calvarial osteoblast. Description: Induction of mineralization in rat calvarial osteoblasts at 10 nM after 21 days by Alizarin-red dye based assay. The class given is functional, cell-based. In outline: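 Rat pup calvarial osteoblasts were seeded at 1×10^4 cells/well in differentiation medium with compound. Medium was changed every other day for 21 days. Cells were fixed in 4% paraformaldehyde and stained with 40 mM Alizarin red (pH 4.5). Stain was extracted with 10% acetic acid, heated to 85 °C, and neutralised with NH4OH. Absorbance was read at 405 nm.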

The subject of test [5] is Calvarial osteoblast. Description: Anabolic activity in rat calvarial osteoblasts assessed as induction of alkaline phosphatase activity at 1 pM after 48 hrs in presence of beta-glycerophosphate and ascorbic acid by p-nitrophenyl phosphate substrate based assay (reference value: 1 to 1.21). The class given is functional.
In test [6] the test system is Calvarial osteoblast. The experiment in a line: Upregulation of Runx2 mRNA levels in rat calvarial osteoblasts at 1 uM after 48 hrs by qRT-PCR analysis relative to control. The class given is functional. Put shortly: as §1
For test [7], the system named is Calvarial osteoblast. The experiment in a line: Anabolic activity in rat calvarial osteoblasts assessed as induction of alkaline phosphatase activity after 48 hrs in presence of beta-glycerophosphate and ascorbic acid by p-nitrophenyl phosphate substrate based assay. The class given is functional, cell-based.
In test [8] the test system is Calvarial osteoblast. The experiment in a line: Anabolic activity in rat calvarial osteoblasts assessed as induction of alkaline phosphatase activity at 100 pM after 48 hrs in presence of beta-glycerophosphate and ascorbic acid by p-nitrophenyl phosphate substrate based assay (reference value: 1 to 1.21). The class given is functional.
Test [9] deals with Calvarial osteoblast. The experiment in a line: Anabolic activity in rat calvarial osteoblasts assessed as induction of alkaline phosphatase activity at 100 uM after 48 hrs in presence of beta-glycerophosphate and ascorbic acid by p-nitrophenyl phosphate substrate based assay (reference value: 1 to 1.21). The class given is functional.
Test [10] deals with Calvarial osteoblast. Description: Upregulation of Bmp2 mRNA levels in rat calvarial osteoblasts at 10 nM after 48 hrs by qRT-PCR analysis relative to control. The class given is functional. Put shortly: as §1
Test [11] has as its system Calvarial osteoblast. The experiment in a line: Anabolic activity in rat calvarial osteoblasts assessed as induction of alkaline phosphatase activity at 10 nM after 48 hrs in presence of beta-glycerophosphate and ascorbic acid by p-nitrophenyl phosphate substrate based assay (reference value: 1 to 1.21). The class given is functional.
The subject of test [12] is Calvarial osteoblast. Description: Upregulation of Col1 mRNA levels in rat calvarial osteoblasts at 10 nM after 48 hrs by qRT-PCR analysis relative to control. The class given is functional. In outline: as §1
For test [13], the system named is Calvarial osteoblast. Description: Upregulation of ALP mRNA levels in rat calvarial osteoblasts at 10 nM after 48 hrs by qRT-PCR analysis relative to control. The class given is functional. Put shortly:
as §1

Test [14] deals with Calvarial osteoblast. Description: Upregulation of Bmp2 mRNA levels in rat calvarial osteoblasts at 1 uM after 48 hrs by qRT-PCR analysis relative to control. The class given is functional. Put shortly: as §1
For test [15], the system named is Calvarial osteoblast. The experiment in a line: Upregulation of Col1 mRNA levels in rat calvarial osteoblasts at 1 uM after 48 hrs by qRT-PCR analysis relative to control. The class given is functional. Put shortly: as §1
Test [16] has as its system Calvarial osteoblast. The experiment in a line: Anabolic activity in rat calvarial osteoblasts assessed as induction of alkaline phosphatase activity at 1 uM after 48 hrs in presence of beta-glycerophosphate and ascorbic acid by p-nitrophenyl phosphate substrate based assay (reference value: 1 to 1.21). The class given is functional.
Test [17] concerns Calvarial osteoblast. Description: Upregulation of Osx mRNA levels in rat calvarial osteoblasts at 1 uM after 48 hrs by qRT-PCR analysis relative to control. The class given is functional. Put shortly: as §1

Activity calls are given as the source filed them. The rule behind the calls is not given here.

From ChEMBL document CHEMBL4177648, “Benzofuran-dihydropyridine hybrids: A new class of potential bone anabolic agents” (Bioorg Med Chem, 2017) come the findings set out here.

As for `CCOC(=O)C1=C(C)NC2=C(C(=O)CCC2)C1c1cc(C(C)CC)c2oc(C(=O)c3ccc(OC)cc3)cc2c1` (stereo not drawn), the “fold change (FC)” value with Calvarial osteoblast [1], in the test with Calvarial osteoblast [2], in the test on Calvarial osteoblast [3], in the test with Calvarial osteoblast [6], in the test on Calvarial osteoblast [10] and in the test on Calvarial osteoblast [12] was 2 - 5.5 throughout. In addition, the “fold change (FC)” value with Calvarial osteoblast [13], with Calvarial osteoblast [14], with Calvarial osteoblast [15] and in the test on Calvarial osteoblast [17] was 2 - 5.5 throughout. Besides, the outcome in the test on Calvarial osteoblast [4] was Active. In addition, the OD worked out at 0.94 with Calvarial osteoblast [5]; 0.99 in the test with Calvarial osteoblast [8]; 0.25 in the test with Calvarial osteoblast [9]; 1.4 with Calvarial osteoblast [11]; 1.37 in the test on Calvarial osteoblast [16]. Moreover, in the test on Calvarial osteoblast [7], the EC50 worked out at 0.01 µM.

Regarding `CCC(C)c1cc(C=O)cc2cc(C(=O)c3ccc(C)cc3)oc12` (stereo not drawn), the OD turned out to be 1.23 in the test with Calvarial osteoblast [5]; 1.16 with Calvarial osteoblast [8]; 0.3 in the test on Calvarial osteoblast [9]; 1.41 with Calvarial osteoblast [11]; 1.42 with Calvarial osteoblast [16]. Further, the EC50 with Calvarial osteoblast [7] is 0.0314 µM.

The term EC50 denotes the concentration that produces a half-maximal response.
